Experimental data from ChEMBL document CHEMBL5247599, “New β-arylchalcogeno amines with procognitive properties targeting Carbonic Anhydrases and Monoamine Oxidases” (Eur J Med Chem, 2022).
pIC50: −log10 of the molar value. Active and inactive are the calls of the source. The rule behind the calls is not given here.

Legend:
[1] = target: Carbonic anhydrase 2 (Homo sapiens) (UniProt P00918); assay: Binding affinity to human CA2 by phenol red dye based stopped flow CO2 hydration assay
Method in brief: (§1)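 Purified recombinant human CA isoforms. CA-catalysed CO2 hydration was followed by stopped-flow with phenol red at 557 nm, taking initial rates over 10–100 s from at least six traces of the first 5–10% of reaction. Uncatalysed rates were subtracted. Activator stocks were 0.1 mM in deionised water, diluted down to 0.1 nM in assay buffer. K_A came from non-linear least-squares Michaelis–Menten fitting.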

[2] = target: Carbonic anhydrase 5A, mitochondrial (Homo sapiens) (UniProt P35218); assay: Binding affinity to human CA5a by phenol red dye based stopped flow CO2 hydration assay; settings: filed as activator; method in brief: as §1
Chain of Carbonic anhydrase 5A, mitochondrial (Homo sapiens) (P35218 whole entry): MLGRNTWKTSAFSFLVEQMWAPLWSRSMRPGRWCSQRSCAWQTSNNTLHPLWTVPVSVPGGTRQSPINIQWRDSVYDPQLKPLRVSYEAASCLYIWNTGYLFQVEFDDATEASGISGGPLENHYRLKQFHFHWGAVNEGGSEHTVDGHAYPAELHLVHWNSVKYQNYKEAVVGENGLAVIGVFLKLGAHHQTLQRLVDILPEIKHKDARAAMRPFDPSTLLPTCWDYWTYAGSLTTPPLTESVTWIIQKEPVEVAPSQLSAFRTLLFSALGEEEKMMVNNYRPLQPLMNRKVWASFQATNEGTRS

[3] = target: Carbonic anhydrase 5B, mitochondrial (Homo sapiens) (UniProt Q9Y2D0); assay: Binding affinity to human CA5b by phenol red dye based stopped flow CO2 hydration assay; settings: filed as activator; method in brief: as §1
Chain of Carbonic anhydrase 5B, mitochondrial (Homo sapiens) (Q9Y2D0 whole entry): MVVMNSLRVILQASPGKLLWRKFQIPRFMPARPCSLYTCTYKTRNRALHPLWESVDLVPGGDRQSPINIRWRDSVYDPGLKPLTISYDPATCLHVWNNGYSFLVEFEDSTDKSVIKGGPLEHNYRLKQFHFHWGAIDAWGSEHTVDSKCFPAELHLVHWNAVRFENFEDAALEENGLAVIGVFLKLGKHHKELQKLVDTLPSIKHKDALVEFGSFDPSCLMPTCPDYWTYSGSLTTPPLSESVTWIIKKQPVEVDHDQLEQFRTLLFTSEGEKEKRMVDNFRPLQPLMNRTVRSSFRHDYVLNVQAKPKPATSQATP

[4] = target: Carbonic anhydrase 4 (Homo sapiens) (UniProt P22748); assay: Binding affinity to human CA4 by phenol red dye based stopped flow CO2 hydration assay; settings: filed as activator; method in brief: as §1
Chain of Carbonic anhydrase 4 (Homo sapiens) (P22748 whole entry): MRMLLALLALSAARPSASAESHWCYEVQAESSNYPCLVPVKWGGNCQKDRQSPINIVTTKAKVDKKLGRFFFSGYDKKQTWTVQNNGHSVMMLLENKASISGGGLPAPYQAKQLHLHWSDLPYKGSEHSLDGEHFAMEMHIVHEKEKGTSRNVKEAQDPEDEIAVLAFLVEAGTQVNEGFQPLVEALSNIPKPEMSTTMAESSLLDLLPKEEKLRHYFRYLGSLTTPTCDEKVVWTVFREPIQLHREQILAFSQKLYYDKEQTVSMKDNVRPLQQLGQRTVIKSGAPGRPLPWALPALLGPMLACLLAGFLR

[5] = target: Carbonic anhydrase 14 (Homo sapiens) (UniProt Q9ULX7); assay: Binding affinity to human CA14 by phenol red dye based stopped flow CO2 hydration assay; settings: filed as activator; method in brief: as §1
Chain of Carbonic anhydrase 14 (Homo sapiens) (Q9ULX7 whole entry): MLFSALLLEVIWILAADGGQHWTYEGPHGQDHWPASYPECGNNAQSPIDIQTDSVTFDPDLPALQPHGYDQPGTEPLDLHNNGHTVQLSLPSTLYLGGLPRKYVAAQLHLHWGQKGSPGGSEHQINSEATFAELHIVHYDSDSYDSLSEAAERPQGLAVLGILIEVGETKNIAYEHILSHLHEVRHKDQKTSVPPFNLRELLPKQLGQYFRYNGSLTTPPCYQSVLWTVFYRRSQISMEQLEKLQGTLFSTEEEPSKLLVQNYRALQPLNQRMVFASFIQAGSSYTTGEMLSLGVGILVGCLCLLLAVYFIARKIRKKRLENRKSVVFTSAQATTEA

[6] = target: Carbonic anhydrase 1 (Homo sapiens) (UniProt P00915); assay: Binding affinity to human CA1 by phenol red dye based stopped flow CO2 hydration assay; settings: filed as activator; method in brief: as §1
Chain of Carbonic anhydrase 1 (Homo sapiens) (P00915 2-261 limits assumed): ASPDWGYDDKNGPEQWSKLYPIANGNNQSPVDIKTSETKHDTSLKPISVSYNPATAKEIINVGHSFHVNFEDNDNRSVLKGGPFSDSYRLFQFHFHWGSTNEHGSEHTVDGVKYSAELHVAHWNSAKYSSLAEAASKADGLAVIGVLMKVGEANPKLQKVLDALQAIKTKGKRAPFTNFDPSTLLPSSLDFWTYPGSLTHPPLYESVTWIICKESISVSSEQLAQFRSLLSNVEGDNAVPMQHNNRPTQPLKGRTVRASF

Mus musculus [7] = assay: Pro-cognitive activity in C57Bl6 mouse assessed as attenuation of long-term memory deficit by measuring increase in exploration time for novel juvenile at 50 nmol/uL, icv measured after 48 hrs by novel object recognition test; format: functional, organism-based
Method in brief: (§2)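 Male adult C57Bl6 mice (8–9 weeks), lateral-ventricle cannula implanted 7 days earlier. Social recognition: 10-min habituation to arena with two empty cups; 24 h later 10-min acquisition with an unfamiliar juvenile (3–4 weeks) under one wire cup. Immediately after, 5 µL i.c.v. infusion at 1 µL/min. Retention at 48 h with familiar and novel juvenile; percentage time exploring each cup (snout-to-cup contact).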

Mus musculus [8] = assay: Pro-cognitive activity in C57Bl6 mouse assessed as attenuation of long-term memory deficit by measuring increase in exploration time for novel object at 50 nmol/uL, icv measured after 24 hrs by novel object recognition test; format: functional, organism-based
Method in brief: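 Male adult C57Bl6 mice (8–9 weeks), lateral-ventricle cannula implanted one week before. 10-min habituation to empty open-field arena; 24 h later, 5-min acquisition with two identical objects, followed immediately by 5 µL i.c.v. infusion at 1 µL/min. 5-min retention test 24 h after acquisition with one familiar and one novel object; percentage exploration time per object, two-way ANOVA with Bonferroni.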

Mus musculus [9] = assay: Pro-cognitive activity in C57Bl6 mouse assessed as attenuation of long-term memory deficit by measuring increase in exploration time for novel juvenile by measuring discrimination index at 25 nmol/uL, icv measured after 48 hrs by novel object recognition test; format: functional
Method in brief: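 Social recognition in adult male C57Bl6 mice with intracerebroventricular cannulae. Habituation was 10 min with two empty cups. Twenty-four hours later, a novel 3–4-week-old juvenile was placed under one cup for 10 min of exploration, followed immediately by a 5 µL infusion at 1 µL/min. Retention 48 h later offered familiar versus novel juvenile, scoring snout-to-cup contact. DI = (tN−tF)/(tN+tF).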

[10] = Toxicity in C57Bl6 mouse assessed as reduction in distance travel at 50 nmol/uL administered directly into lateral ventricle by open field test; settings: in vivo, icv_or_intrathecal
Method in brief: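 Cannulated adult male C57Bl6 mice were placed in a 60×70 cm open-field arena 30 min after a 5 µL lateral-ventricle infusion. Total distance travelled over a 5-min session was recorded by overhead video tracking.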

[11] = target: Carbonic anhydrase 7 (Homo sapiens) (UniProt P43166); assay: Binding affinity to human CA7 by phenol red dye based stopped flow CO2 hydration assay; settings: filed as activator; method in brief: as §1
Chain of Carbonic anhydrase 7 (Homo sapiens) (P43166 whole entry): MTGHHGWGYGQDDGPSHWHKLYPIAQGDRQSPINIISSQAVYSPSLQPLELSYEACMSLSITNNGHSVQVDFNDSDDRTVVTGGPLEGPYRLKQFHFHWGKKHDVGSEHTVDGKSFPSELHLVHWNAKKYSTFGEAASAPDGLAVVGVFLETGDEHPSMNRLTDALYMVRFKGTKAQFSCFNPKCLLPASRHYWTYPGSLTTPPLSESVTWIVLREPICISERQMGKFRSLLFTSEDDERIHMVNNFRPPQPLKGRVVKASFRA

[12] = target: Carbonic anhydrase 6 (Homo sapiens) (UniProt P23280); assay: Binding affinity to human CA6 by phenol red dye based stopped flow CO2 hydration assay; settings: filed as activator; method in brief: as §1
Chain of Carbonic anhydrase 6 (Homo sapiens) (P23280 whole entry): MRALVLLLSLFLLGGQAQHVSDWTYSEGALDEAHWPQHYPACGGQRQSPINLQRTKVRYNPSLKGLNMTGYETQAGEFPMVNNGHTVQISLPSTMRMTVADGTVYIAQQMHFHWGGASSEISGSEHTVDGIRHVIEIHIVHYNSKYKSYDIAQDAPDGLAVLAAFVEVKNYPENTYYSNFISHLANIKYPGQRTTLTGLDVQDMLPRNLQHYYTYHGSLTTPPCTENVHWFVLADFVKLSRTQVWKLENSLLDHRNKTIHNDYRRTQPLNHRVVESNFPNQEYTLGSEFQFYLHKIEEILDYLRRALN

Mus musculus [13] = assay: Pro-cognitive activity in C57Bl6 mouse assessed as attenuation of long-term memory deficit by measuring increase in exploration time for novel object by measuring discrimination index at 25 nmol/uL, icv measured after 24 hrs by novel object recognition test
[14] = target: T1, Amine oxidase [flavin-containing] A (Homo sapiens, UniProt P21397); assay: Inhibition of human recombinant MAO-A assessed as inhibition of 4-hydroxyquinoline formation using kynuramine as substrate by fluorescence spectrophotometry analysis
T1 sequence (P21397 whole entry): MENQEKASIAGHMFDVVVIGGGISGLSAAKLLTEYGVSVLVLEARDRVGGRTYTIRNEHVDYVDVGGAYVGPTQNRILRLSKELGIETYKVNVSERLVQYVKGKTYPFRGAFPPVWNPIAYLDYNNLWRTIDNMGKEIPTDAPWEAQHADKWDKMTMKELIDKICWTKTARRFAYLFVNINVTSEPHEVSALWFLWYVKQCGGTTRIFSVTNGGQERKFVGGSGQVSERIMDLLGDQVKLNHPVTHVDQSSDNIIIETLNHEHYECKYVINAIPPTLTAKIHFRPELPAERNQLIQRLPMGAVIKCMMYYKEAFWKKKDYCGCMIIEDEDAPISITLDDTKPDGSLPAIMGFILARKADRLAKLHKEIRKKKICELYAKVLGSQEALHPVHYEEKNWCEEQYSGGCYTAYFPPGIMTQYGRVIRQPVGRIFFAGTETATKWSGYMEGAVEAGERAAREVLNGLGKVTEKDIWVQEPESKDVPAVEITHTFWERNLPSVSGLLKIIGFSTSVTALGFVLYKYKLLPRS
Method in brief: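 Recombinant human MAO-A with kynuramine as substrate. The 4-hydroxyquinoline product was quantified by fluorescence spectrophotometry, and IC50 values were determined.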

Mus musculus [15] = assay: Pro-cognitive activity in C57Bl6 mouse assessed as attenuation of long-term memory deficit by measuring increase in exploration time for novel object by measuring discrimination index at 50 nmol/uL, icv measured after 24 hrs by novel object recognition test; format: functional
Method in brief: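 Novel object recognition in adult male C57Bl6 mice. Habituation was 10 min in an empty arena. Twenty-four hours later, mice explored two identical objects for 5 min, then received an immediate 5 µL lateral-ventricle infusion at 1 µL/min. A 5-min retention test with one familiar and one novel object followed 24 h later. Scores were % exploration time and DI = (tN−tF)/(tN+tF).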

Mus musculus [16] = assay: Pro-cognitive activity in C57Bl6 mouse assessed as attenuation of long-term memory deficit by measuring increase in exploration time for novel juvenile at 25 nmol/uL, icv measured after 48 hrs by novel object recognition test; format: functional, organism-based; method in brief: as §2
[17] = target: Carbonic anhydrase 13 (Homo sapiens) (UniProt Q8N1Q1); assay: Binding affinity to human CA13 by phenol red dye based stopped flow CO2 hydration assay; settings: filed as activator; method in brief: as §1
Chain of Carbonic anhydrase 13 (Homo sapiens) (Q8N1Q1 whole entry, looked up): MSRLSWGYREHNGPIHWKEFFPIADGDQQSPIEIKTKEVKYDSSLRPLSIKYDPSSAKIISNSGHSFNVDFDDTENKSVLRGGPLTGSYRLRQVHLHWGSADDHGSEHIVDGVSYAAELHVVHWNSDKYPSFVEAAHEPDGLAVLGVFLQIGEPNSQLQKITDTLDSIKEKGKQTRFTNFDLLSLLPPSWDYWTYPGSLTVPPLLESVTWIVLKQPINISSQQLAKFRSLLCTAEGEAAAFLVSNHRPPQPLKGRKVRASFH

[18] = Toxicity in overnight fasted C57Bl6 mouse assessed as reduction in food intake at 50 nmol/uL administered directly into lateral ventricle measured for 2 hrs; settings: in vivo, icv_or_intrathecal
Method in brief: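 Overnight-fasted male C57Bl6 mice received a lateral-ventricle infusion. Food was presented 30 min later, and intake was recorded at 0.5 h intervals over 2 h as cumulative consumption corrected for body weight; n = 8–9 per group.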

[19] = target: Carbonic anhydrase 3 (Homo sapiens) (UniProt P07451); assay: Binding affinity to human CA3 by phenol red dye based stopped flow CO2 hydration assay; settings: filed as activator; method in brief: as §1
Chain of Carbonic anhydrase 3 (Homo sapiens) (P07451 whole entry): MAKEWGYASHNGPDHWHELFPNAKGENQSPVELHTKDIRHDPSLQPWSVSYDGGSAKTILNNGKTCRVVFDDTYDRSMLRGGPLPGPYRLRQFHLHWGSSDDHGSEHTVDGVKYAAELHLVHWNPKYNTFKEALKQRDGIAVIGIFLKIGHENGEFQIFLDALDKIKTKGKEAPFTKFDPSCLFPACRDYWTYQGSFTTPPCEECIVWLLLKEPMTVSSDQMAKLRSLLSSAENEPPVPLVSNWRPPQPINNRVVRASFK

CC(N)CSc1ccccc1 (centres undefined)
Ka [1]: > 100 µM | Ka [2]: 12.4 µM | Ka [3]: 18.7 µM | Ka [4]: 7.1 µM | Ka [5]: 9.8 µM | Ka [6]: 11.8 µM | Activity (Mus musculus [7]): Active | Activity (Mus musculus [8]): Active | Activity_index (Mus musculus [9]): 0.038 | Activity [10]: Non-Toxic | Ka [11]: 23.4 µM | Ka [12]: 70.9 µM | Activity_index (Mus musculus [13]): 0.111 | pIC50 [14]: 5.33 | Activity_index (Mus musculus [15]): 0.185 | Activity (Mus musculus [16]): inactive | Ka [17]: 82.4 µM | Activity [18]: Non-Toxic | Ka [19]: 26.8 µM
